Calls of active or inactive are those of the source. No cut-off for these calls is given here.

For one data set, the system named is MT4. Description: Cytotoxicity against human MT4 cells after 2 days. Type of data set: cell-based. The note with it: mt4, 48 h.
For data set [1], the system named is Human immunodeficiency virus 1. Description: Antiviral activity against HIV1 infected in human TZM-bl cells assessed as reduction of viral entry after 48 hrs by luciferase reporter gene assay. It is filed as functional, organism-based. The procedure, abridged: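 Single-round infection of TZM-bl cells (HeLa clone expressing CD4/CCR5 with HIV-1 LTR-driven firefly luciferase) with HIV-1 at 200 TCID50 mixed with test samples. After 48 h, medium was replaced with Bright-Glo reagent and luminescence read. IC50 is the concentration giving 50% RLU reduction versus virus-control wells after background subtraction.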

Data set [2] can be described thus: Therapeutic index, ratio of CC50 for human MT4 cells to IC50 for HIV-1 NL4-3. The note with it: read-out: Ratio CC50/IC50. Type of data set: cell-based. The procedure, abridged: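 TI calculated as CC50 (mock-infected MT-4 growth, 2 days) divided by IC50 (HIV-1 NL4-3 replication in MT-4 cells, p24 ELISA at day 4).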
The test system of data set [3] is Human immunodeficiency virus 1. Description: Antiviral activity against HIV1 NL4-3 infected in human MT4 cells assessed as p24 antigen level after 4 days by ELISA. Type of data set: functional, organism-based. The note with it: Human immunodeficiency virus 1, NL4-3, MT4, 96 h. Put shortly:
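MT-4 cells infected with HIV-1 NL4-3 variants at MOI 0.01; supernatants harvested day 4 post-infection for p24 antigen capture ELISA. IC50 is the concentration inhibiting replication by 50%; values are averages of at least three separate experiments.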

In data set [4] the test system is Human immunodeficiency virus 1. Description: Antiviral activity against HIV1 NL4-3 infected in human MT4 cells assessed as p24 antigen level at 10 uM after 4 days by ELISA. Type of data set: functional, organism-based.
In data set [5] the test system is Human immunodeficiency virus 1. Description: Antiviral activity against HIV1 infected in human TZM-bl cells assessed as reduction of viral […] after 48 hrs by luciferase reporter gene assay. Type of data set: functional, organism-based. The procedure, abridged: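 Single-round infection of TZM-bl cells (HeLa clone expressing CD4 and CCR5, HIV-1 LTR-driven firefly luciferase) with HIV-1 at 200 TCID50 mixed with samples. Luminescence read after 48 h. IC50 is the concentration giving 50% lower RLU than virus control wells, after subtracting background RLU.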

For `C#CCOC(=O)[C@]12CC[C@@H](C(=C)C)[C@@H]1[C@H]1CC[C@@H]3[C@@]4(C)CC[C@H](OC(=O)CC(C)(C)C(=O)O)C(C)(C)[C@@H]4CC[C@@]3(C)[C@]1(C)CC2`, the midpoint of cytotoxicity in the data set on MT4, the CC50, lay at 15300 nM. Also, the outcome in data set [1] was inactive. Further, in data set [2], the selectivity ratio is 226. In addition, the 50% inhibitory concentration (IC50) in data set [3] came out at 67 nM.
In the case of `C=C(C)[C@@H]1CC[C@]2(C(=O)N3CCN(CCCC(=O)O)CC3)CC[C@]3(C)[C@H](CC[C@@H]4[C@@]5(C)CC[C@H](O)C(C)(C)[C@@H]5CC[C@]43C)[C@@H]12`, the result in data set [1] and in data set [4] was inactive.
`C=C(C)[C@@H]1CC[C@]2(C(=O)OCCCCCCCC)CC[C@]3(C)[C@H](CC[C@@H]4[C@@]5(C)CC[C@H](O)C(C)(C)[C@@H]5CC[C@]43C)[C@@H]12`: the result in data set [1] and in data set [4] was inactive.
As to `C=C(C)[C@@H]1CC[C@]2(C(=O)N3CCC(CCCC(=O)N4CCOCC4)CC3)CC[C@]3(C)[C@H](CC[C@@H]4[C@@]5(C)CC[C@H](O)C(C)(C)[C@@H]5CC[C@]43C)[C@@H]12`, the result in data set [1] and in data set [4] was inactive.
`C=C(C)[C@@H]1CC[C@]2(C(=O)OCCCCCCCC)CC[C@]3(C)[C@H](CC[C@@H]4[C@@]5(C)CC[C@H](OC(=O)CC(C)(C)C(=O)O)C(C)(C)[C@@H]5CC[C@]43C)[C@@H]12`: the result in data set [1] and in data set [4] was inactive.
For the molecule `C=C(C)[C@@H]1CC[C@]2(C(=O)OCOC)CC[C@]3(C)[C@H](CC[C@@H]4[C@@]5(C)CC[C@H](O)C(C)(C)[C@@H]5CC[C@]43C)[C@@H]12`, the outcome in data set [1] and in data set [4] was inactive.
Take `C=C(C)[C@@H]1CC[C@]2(C(=O)O)CC[C@]3(C)[C@H](CC[C@@H]4[C@@]5(C)CC[C@H](OCOC)C(C)(C)[C@@H]5CC[C@]43C)[C@@H]12`: the result in data set [1] and in data set [4] was inactive.
On to `C=C(C)[C@@H]1CC[C@]2(C(=O)N3CCC(CCCC(=O)NCCCN4CCOCC4)CC3)CC[C@]3(C)[C@H](CC[C@@H]4[C@@]5(C)CC[C@H](O)C(C)(C)[C@@H]5CC[C@]43C)[C@@H]12`, for which the result in data set [1] and in data set [4] was inactive.
`C=C(C)[C@@H]1CC[C@]2(C(=O)OCc3cn([C@H]4C[C@H](n5cc(C)c(=O)[nH]c5=O)O[C@@H]4CO)nn3)CC[C@]3(C)[C@H](CC[C@@H]4[C@@]5(C)CC[C@H](OC(=O)CC(C)(C)C(=O)O)C(C)(C)[C@@H]5CC[C@]43C)[C@@H]12` came in with a CC50 in the data set with MT4 of 11000 nM. Further, the result in data set [1] was inactive. Moreover, the selectivity ratio in data set [2] turned out to be 101. Moreover, the IC50 in data set [3] stood at 100 nM.
Consider `C#CCOC(=O)[C@]12CC[C@@H](C(=C)C)[C@@H]1[C@H]1CC[C@@H]3[C@@]4(C)CC[C@H](O)C(C)(C)[C@@H]4CC[C@@]3(C)[C@]1(C)CC2`, for which the outcome in data set [1] and in data set [4] was inactive.
In the case of `C=C(C)[C@@H]1CC[C@]2(C(=O)N3CCC(CCCC(=O)NC)CC3)CC[C@]3(C)[C@H](CC[C@@H]4[C@@]5(C)CC[C@H](OC(=O)CC(C)(C)C(=O)O)C(C)(C)[C@@H]5CC[C@]43C)[C@@H]12`, the CC50 in the data set on MT4 is greater than 13300 nM. In addition, the result in data set [1] was inactive. Further, in data set [2], the selectivity ratio was greater than 55.5. In addition, the IC50 in data set [3] worked out at 240 nM.
Take `C=C(C)[C@@H]1CC[C@]2(C(=O)OCCCCCC(=O)OCC)CC[C@]3(C)[C@H](CC[C@@H]4[C@@]5(C)CC[C@H](O)C(C)(C)[C@@H]5CC[C@]43C)[C@@H]12`: the result in data set [1] and in data set [4] was inactive.
In the case of `C=C(C)[C@@H]1CC[C@]2(C(=O)O)CC[C@]3(C)[C@H](CC[C@@H]4[C@@]5(C)CC[C@H](O)C(C)(C)[C@@H]5CC[C@]43C)[C@@H]12`, the outcome in data set [1] was Active.
Consider `C=C(C)[C@@H]1CC[C@]2(C(=O)ON3C(=O)CCC3=O)CC[C@]3(C)[C@H](CC[C@@H]4[C@@]5(C)CC[C@H](OC(=O)CC(C)(C)C(=O)O)C(C)(C)[C@@H]5CC[C@]43C)[C@@H]12`, for which the midpoint of cytotoxicity in the data set on MT4, the CC50, lay at 11000 nM. Further, the result in data set [1] was inactive. Besides, the selectivity ratio in data set [2] turned out to be 86.2. Moreover, in data set [3], the IC50 was 130 nM.
Turning to `C=C(C)[C@@H]1CC[C@]2(C(=O)OCCC)CC[C@]3(C)[C@H](CC[C@@H]4[C@@]5(C)CC[C@H](O)C(C)(C)[C@@H]5CC[C@]43C)[C@@H]12`, the result in data set [1] and in data set [4] was inactive. Besides, in data set [5], the outcome was Active.
`C=C(C)[C@@H]1CC[C@]2(C(=O)ON3C(=O)CCC3=O)CC[C@]3(C)[C@H](CC[C@@H]4[C@@]5(C)CC[C@H](O)C(C)(C)[C@@H]5CC[C@]43C)[C@@H]12`: the outcome in data set [1] and in data set [4] was inactive.
Take `C=C(C)[C@@H]1CC[C@]2(C(=O)OCCCCCC)CC[C@]3(C)[C@H](CC[C@@H]4[C@@]5(C)CC[C@H](O)C(C)(C)[C@@H]5CC[C@]43C)[C@@H]12`: the result in data set [1] and in data set [4] was inactive. The result in data set [5] was Active.
In the data set with MT4, `C=C(C)[C@@H]1CC[C@]2(C(=O)OCCOCCOCCOCCOC(=O)CC(C)(C)C(=O)O)CC[C@]3(C)[C@H](CC[C@@H]4[C@@]5(C)CC[C@H](OC(=O)CC(C)(C)C(=O)O)C(C)(C)[C@@H]5CC[C@]43C)[C@@H]12` displayed a CC50 of 8900 nM. Besides, the result in data set [1] was inactive. In addition, in data set [2], the selectivity ratio stood at 111. Further, the IC50 in data set [3] stood at 79 nM.
As to `C=C(C)[C@@H]1CC[C@]2(C(=O)OCOC)CC[C@]3(C)[C@H](CC[C@@H]4[C@@]5(C)CC[C@H](OCOC)C(C)(C)[C@@H]5CC[C@]43C)[C@@H]12`, the outcome in data set [1] and in data set [4] was inactive.
In the case of `C=C(C)[C@@H]1CC[C@]2(C(=O)N3CCC(CCCC(=O)NCCN4CCOCC4)CC3)CC[C@]3(C)[C@H](CC[C@@H]4[C@@]5(C)CC[C@H](O)C(C)(C)[C@@H]5CC[C@]43C)[C@@H]12`, the result in data set [1] and in data set [4] was inactive.
On to `C=C(C)[C@@H]1CC[C@]2(C(=O)O)CC[C@]3(C)[C@H](CC[C@@H]4[C@@]5(C)CC[C@H](OCOCCOC)C(C)(C)[C@@H]5CC[C@]43C)[C@@H]12`, for which the outcome in data set [1] and in data set [4] was inactive.
On to `C=C(C)[C@@H]1CC[C@]2(C(=O)OCCOCCOCCOCCO)CC[C@]3(C)[C@H](CC[C@@H]4[C@@]5(C)CC[C@H](O)C(C)(C)[C@@H]5CC[C@]43C)[C@@H]12`, for which the result in data set [1] and in data set [4] was inactive.
For `C=C(C)[C@@H]1CC[C@]2(C(=O)OCOCCOC)CC[C@]3(C)[C@H](CC[C@@H]4[C@@]5(C)CC[C@H](OCOCCOC)C(C)(C)[C@@H]5CC[C@]43C)[C@@H]12`, the outcome in data set [1] and in data set [4] was inactive.
In the data set with MT4, `C=C(C)[C@@H]1CC[C@]2(C(=O)N3CCC(CCCC(=O)N4CCOCC4)CC3)CC[C@]3(C)[C@H](CC[C@@H]4[C@@]5(C)CC[C@H](OC(=O)CC(C)(C)C(=O)O)C(C)(C)[C@@H]5CC[C@]43C)[C@@H]12` returned a CC50 of 10900 nM. Further, the outcome in data set [1] was inactive. For the same molecule, in data set [2], the selectivity ratio worked out at 156. Also, the IC50 in data set [3] was determined as 70 nM.
With `C=C(C)[C@@H]1CC[C@]2(C(=O)OCOCCOC)CC[C@]3(C)[C@H](CC[C@@H]4[C@@]5(C)CC[C@H](O)C(C)(C)[C@@H]5CC[C@]43C)[C@@H]12`, the outcome in data set [1] and in data set [4] was inactive.
Regarding `C=C(C)[C@@H]1CC[C@]2(C(=O)N3CCN(CCCCC(=O)O)CC3)CC[C@]3(C)[C@H](CC[C@@H]4[C@@]5(C)CC[C@H](O)C(C)(C)[C@@H]5CC[C@]43C)[C@@H]12`, the result in data set [1] and in data set [4] was inactive.
`C=C(C)[C@@H]1CC[C@]2(C(=O)N3CCC(CCCC(=O)NC)CC3)CC[C@]3(C)[C@H](CC[C@@H]4[C@@]5(C)CC[C@H](O)C(C)(C)[C@@H]5CC[C@]43C)[C@@H]12`: the outcome in data set [1] and in data set [4] was inactive.
In the data set with MT4, `C=C(C)[C@@H]1CC[C@]2(C(=O)OCOC)CC[C@]3(C)[C@H](CC[C@@H]4[C@@]5(C)CC[C@H](OC(=O)CC(C)(C)C(=O)O)C(C)(C)[C@@H]5CC[C@]43C)[C@@H]12` came in with a CC50 of 12400 nM. For the same molecule, the result in data set [1] was inactive. In addition, the selectivity ratio in data set [2] worked out at 70.9. Also, in data set [3], the IC50 is 170 nM.
Consider `C=C(C)[C@@H]1CC[C@]2(C(=O)OCCCc3ccccc3)CC[C@]3(C)[C@H](CC[C@@H]4[C@@]5(C)CC[C@H](O)C(C)(C)[C@@H]5CC[C@]43C)[C@@H]12`, for which the result in data set [1] and in data set [4] was inactive.

The record behind these values is ChEMBL document CHEMBL2176886, “Anti-AIDS agents 90. novel C-28 modified bevirimat analogues as potent HIV maturation inhibitors” (J Med Chem, 2012).
